From PubChem BioAssay AID623874 (Vanderbilt Specialized Chemistry Center, 2012)
Activity calls are given as the source filed them.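 Rule for the calls: active = glutamate fold shift at least 2 as enhancer or at most 0.5 as blocker, actives on both sides; inactive = the rest.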

Biological target: Metabotropic glutamate receptor 1 (Rattus norvegicus) (UniProt P23385)
Test: rat mGlu1 modulation, glutamate curve fold shift, SAR follow-up, selectivity assay for mGlu4 PAM lead optimization, cell-based, calcium flux (AID 623874)
Settings: rat mGlu1 cells, Fluo-4 calcium flux, glutamate CRC shift; at 10 µM
Outline: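 Material: cells loaded with Fluo-4 calcium indicator dye; Medium: HEPES-buffered HBSS plus probenecid, pH 7.3; Probe or stimulus: glutamate agonist; Dosing: single test compound dose, 10 µM final; Schedule: about 2.5 min compound pre-incubation before glutamate addition; Detection: Fluo-4 calcium fluorescence.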

Metabotropic glutamate receptor 1 (Rattus norvegicus), sequence (P23385 whole entry, looked up): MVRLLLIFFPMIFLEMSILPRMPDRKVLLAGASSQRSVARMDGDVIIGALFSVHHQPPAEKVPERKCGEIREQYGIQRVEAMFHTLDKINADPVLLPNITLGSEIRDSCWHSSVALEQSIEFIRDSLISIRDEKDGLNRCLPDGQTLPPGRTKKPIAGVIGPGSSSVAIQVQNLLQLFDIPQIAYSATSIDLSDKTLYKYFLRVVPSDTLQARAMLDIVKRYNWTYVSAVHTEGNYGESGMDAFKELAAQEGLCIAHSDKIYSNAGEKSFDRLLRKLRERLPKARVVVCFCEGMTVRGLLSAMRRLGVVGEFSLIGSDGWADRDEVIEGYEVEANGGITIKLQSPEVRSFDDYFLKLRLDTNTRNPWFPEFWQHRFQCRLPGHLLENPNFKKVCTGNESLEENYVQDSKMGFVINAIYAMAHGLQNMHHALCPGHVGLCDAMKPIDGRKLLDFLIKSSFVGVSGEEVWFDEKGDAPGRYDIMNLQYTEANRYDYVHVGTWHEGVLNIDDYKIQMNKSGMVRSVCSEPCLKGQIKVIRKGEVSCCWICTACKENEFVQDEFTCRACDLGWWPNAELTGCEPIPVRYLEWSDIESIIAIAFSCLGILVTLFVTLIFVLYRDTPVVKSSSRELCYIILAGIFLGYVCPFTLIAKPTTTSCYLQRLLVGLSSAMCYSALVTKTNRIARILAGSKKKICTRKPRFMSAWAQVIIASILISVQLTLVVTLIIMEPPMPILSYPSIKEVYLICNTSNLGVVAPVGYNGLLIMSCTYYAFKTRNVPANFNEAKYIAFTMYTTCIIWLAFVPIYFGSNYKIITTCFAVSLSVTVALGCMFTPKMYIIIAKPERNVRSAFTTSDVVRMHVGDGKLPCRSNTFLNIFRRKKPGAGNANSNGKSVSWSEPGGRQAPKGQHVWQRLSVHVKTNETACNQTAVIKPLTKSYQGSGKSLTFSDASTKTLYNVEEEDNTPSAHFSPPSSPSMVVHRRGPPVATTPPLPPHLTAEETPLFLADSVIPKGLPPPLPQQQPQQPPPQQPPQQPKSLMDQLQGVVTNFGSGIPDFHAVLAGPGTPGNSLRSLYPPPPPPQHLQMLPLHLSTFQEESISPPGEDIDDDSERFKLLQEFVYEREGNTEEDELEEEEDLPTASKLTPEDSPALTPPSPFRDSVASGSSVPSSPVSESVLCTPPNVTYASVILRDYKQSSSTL

fold shift: 1.17 (inactive)
SMILES: O=C(Nc1cccc(Cl)c1)c1ccccn1
